Data as given in ChEMBL document CHEMBL2057168, “(1aR,5aR)1a,3,5,5a-Tetrahydro-1H-2,3-diaza-cyclopropa[a]pentalene-4-carboxylic acid (MK-1903): a potent GPR109a agonist that lowers free fatty acids in humans” (J Med Chem, 2012).
One block for each molecule: values may come before it. Active and inactive are the calls of the source. The calls are words filed in the database; no cut-off is given here.

What was measured:
[1] = target: Hydroxycarboxylic acid receptor 3 (Homo sapiens) (UniProt P49019); experiment: Agonist activity at human GPR109b assessed as decrease in forskolin-stimulated cAMP production by HTRF assay; format: functional
[2] = target: Cytochrome P450 2D6 (Homo sapiens, UniProt P10635); experiment: Activity at CYP2D6; format: ADME
[3] = target: T1, Cytochrome P450 2C8 (Homo sapiens, UniProt P10632); experiment: Activity at CYP2C8; format: ADME
T1 sequence (P10632 whole entry): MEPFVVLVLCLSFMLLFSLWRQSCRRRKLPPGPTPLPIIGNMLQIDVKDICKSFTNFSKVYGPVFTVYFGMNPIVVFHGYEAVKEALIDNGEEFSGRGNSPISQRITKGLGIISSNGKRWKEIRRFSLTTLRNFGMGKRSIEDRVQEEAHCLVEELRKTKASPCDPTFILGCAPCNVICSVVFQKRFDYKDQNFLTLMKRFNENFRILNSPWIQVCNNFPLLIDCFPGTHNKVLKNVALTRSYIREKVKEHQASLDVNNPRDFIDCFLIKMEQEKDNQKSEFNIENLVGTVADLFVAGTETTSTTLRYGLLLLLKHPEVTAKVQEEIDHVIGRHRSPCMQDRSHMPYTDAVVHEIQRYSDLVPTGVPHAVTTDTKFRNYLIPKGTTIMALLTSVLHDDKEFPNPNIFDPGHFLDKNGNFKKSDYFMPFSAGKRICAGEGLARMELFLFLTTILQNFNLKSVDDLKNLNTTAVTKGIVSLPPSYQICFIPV

[4] = target: Cytochrome P450 2C9 (Homo sapiens, UniProt P11712); experiment: Activity at CYP2C9; format: ADME
[5] = target: Cytochrome P450 3A4 (Homo sapiens, UniProt P08684); experiment: Activity at CYP3A4; format: ADME
[6] = system: Rattus norvegicus; experiment: Antidyslipedic activity in fasted Sprague-Dawley rat assessed as decrease in free fatty acid level at 0.01 to 100 mg/kg, po by NEFA C-free fatty acid assay; format: functional; design: scale not given: the % may be the effect or the level left; conditions: dose mg/kg 0.01-100
Method in brief: (§1)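 Male Sprague-Dawley rats fasted, compound by oral gavage, serial plasma sampling after dosing for free fatty acids over a time course; vehicle-dosed control group.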

[7] = system: Rattus norvegicus; experiment: Antidyslipedic activity in fasted Sprague-Dawley rat assessed as decrease in free fatty acid level at 0.1 to 30 mg/kg, po by NEFA C-free fatty acid assay; format: functional; design: scale not given: the % may be the effect or the level left; conditions: dose mg/kg 0.1-30; method in brief: as §1
[8] = system: Mus musculus; experiment: Toxicity in C57/Bl6 mouse assessed as increase in cutaneous blood flow in ear at 100 mg/kg, ip after 5 mins relative to vehicle treated control by laser doppler flowmetry; format: organism-based; design: dose 100 mg/kg, route intraperitoneal; conditions: in vivo
Method in brief: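 Male C57/Bl6 mice (8–10 weeks, ~25 g) anesthetized with Nembutal ip (80 mg/10 mL/kg). Ear perfusion recorded by laser Doppler imaging: 3 min baseline, then vehicle (PBS, 40% HPBCD or 0.5% methylcellulose) or compound given ip at 5 mL/kg through a preinserted syringe, with readings for ~15 min. Expressed as % change of perfusion over baseline.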

[9] = Blood clearance in mouse; format: ADME, organism-based; conditions: whole blood
Method in brief: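 Pharmacokinetics across species; for mice, clearance determined in blood rather than plasma following dosing.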

[10] = Volume of distribution in mouse; format: ADME, organism-based; conditions: in vivo
[11] = Terminal half life in mouse; format: ADME, organism-based; conditions: in vivo, read-out: beta t1/2 (converted)
[12] = system: Mus musculus; experiment: Dose normalized Cmax in po dosed mouse; format: ADME, organism-based; conditions: in vivo
[13] = system: Mus musculus; experiment: Dose normalized AUC in po dosed mouse; format: ADME, organism-based; conditions: in vivo
[14] = Oral bioavailability in mouse; format: ADME, organism-based; conditions: in vivo
[15] = Plasma clearance in Sprague-Dawley rat at 2 mg/kg, iv; format: ADME, organism-based; design: dose 2 mg/kg, route intravenous
Method in brief: (§2)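 Male Sprague-Dawley rats were dosed at 10 mg/kg po or 2 mg/kg iv in 80% PEG400/20% phosphate-buffered saline, fasted overnight before the oral dose. Jugular blood was sampled serially from 0.25 to 21 h over 24 h, and heparinized plasma was prepared. Drug was assayed by HPLC/MS/MS (quantitation range 1–2000 ng/mL).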

[16] = Volume of distribution in Sprague-Dawley rat at 2 mg/kg, iv; format: ADME, organism-based; design: dose 2 mg/kg, route intravenous; conditions: in vivo
Method in brief: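 Male Sprague–Dawley rats dosed iv at 2 mg/kg in 80% PEG400/20% phosphate buffered saline. Jugular vein blood was serially sampled over 24 h, and plasma was prepared from sodium heparin blood. Plasma was analysed by HPLC/MS/MS (LLOQ 1 ng/mL, ULOQ 2000 ng/mL).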

[17] = Terminal half life in Sprague-Dawley rat at 2 mg/kg, iv; format: ADME, organism-based; design: dose 2 mg/kg, route intravenous; conditions: in vivo, read-out: beta t1/2 (converted); method in brief: as §2
[18] = system: Rattus norvegicus; experiment: Dose normalized Cmax in Sprague-Dawley rat at 10 mg/kg, po; format: ADME, organism-based; design: dose 10 mg/kg, route oral; conditions: in vivo; method in brief: as §2
[19] = system: Rattus norvegicus; experiment: Dose normalized AUC in Sprague-Dawley rat at 10 mg/kg, po; format: ADME, organism-based; design: dose 10 mg/kg, route oral; conditions: in vivo; method in brief: as §2
[20] = Oral bioavailability in Sprague-Dawley rat at 10 mg/kg; format: ADME, organism-based; conditions: in vivo; method in brief: as §2
[21] = Plasma clearance in dog; format: ADME, organism-based, Canis lupus familiaris
[22] = Volume of distribution in dog; format: ADME, organism-based, Canis lupus familiaris; conditions: in vivo
[23] = Terminal half life in dog; format: ADME, organism-based, Canis lupus familiaris; conditions: in vivo, read-out: beta t1/2 (converted)
[24] = system: Canis familiaris; experiment: Dose normalized Cmax in po dosed dog; format: ADME, organism-based, Canis lupus familiaris; conditions: in vivo
[25] = system: Canis familiaris; experiment: Dose normalized AUC in po dosed dog; format: ADME, organism-based, Canis lupus familiaris; conditions: in vivo
[26] = Oral bioavailability in dog; format: ADME, organism-based, Canis lupus familiaris; conditions: in vivo
[27] = system: Rattus norvegicus; experiment: Antidyslipedic activity in fasted Sprague-Dawley rat assessed as decrease in free fatty acid level at 0.001 mg/kg, po by NEFA C-free fatty acid assay; format: functional, organism-based; design: dose 0.001 mg/kg; method in brief: as §1

Sequence of Hydroxycarboxylic acid receptor 3 (Homo sapiens) (P49019 whole entry): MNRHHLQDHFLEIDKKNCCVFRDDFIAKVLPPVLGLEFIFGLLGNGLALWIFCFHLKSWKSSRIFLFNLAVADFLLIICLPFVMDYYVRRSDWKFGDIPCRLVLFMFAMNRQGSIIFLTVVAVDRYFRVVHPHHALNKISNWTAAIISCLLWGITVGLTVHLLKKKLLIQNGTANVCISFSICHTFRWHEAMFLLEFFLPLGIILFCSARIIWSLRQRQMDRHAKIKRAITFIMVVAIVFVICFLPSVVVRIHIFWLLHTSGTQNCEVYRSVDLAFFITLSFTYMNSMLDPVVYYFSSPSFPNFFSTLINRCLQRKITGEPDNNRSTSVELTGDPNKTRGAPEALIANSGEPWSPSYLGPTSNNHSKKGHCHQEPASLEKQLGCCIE
Sequence of Cytochrome P450 3A4 (P08684 whole entry): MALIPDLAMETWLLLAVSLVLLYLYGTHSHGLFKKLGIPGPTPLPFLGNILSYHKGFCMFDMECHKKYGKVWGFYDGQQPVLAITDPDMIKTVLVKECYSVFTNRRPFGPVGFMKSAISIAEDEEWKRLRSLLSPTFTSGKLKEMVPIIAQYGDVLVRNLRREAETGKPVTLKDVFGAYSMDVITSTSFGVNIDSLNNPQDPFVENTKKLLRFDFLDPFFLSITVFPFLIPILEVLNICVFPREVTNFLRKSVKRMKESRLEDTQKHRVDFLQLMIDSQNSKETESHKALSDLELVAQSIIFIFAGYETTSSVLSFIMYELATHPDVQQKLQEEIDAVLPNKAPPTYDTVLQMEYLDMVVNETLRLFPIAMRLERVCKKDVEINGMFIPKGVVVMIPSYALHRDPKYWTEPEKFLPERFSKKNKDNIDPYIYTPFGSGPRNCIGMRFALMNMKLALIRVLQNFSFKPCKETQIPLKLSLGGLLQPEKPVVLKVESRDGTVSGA
Sequence of Cytochrome P450 2C9 (P11712 whole entry): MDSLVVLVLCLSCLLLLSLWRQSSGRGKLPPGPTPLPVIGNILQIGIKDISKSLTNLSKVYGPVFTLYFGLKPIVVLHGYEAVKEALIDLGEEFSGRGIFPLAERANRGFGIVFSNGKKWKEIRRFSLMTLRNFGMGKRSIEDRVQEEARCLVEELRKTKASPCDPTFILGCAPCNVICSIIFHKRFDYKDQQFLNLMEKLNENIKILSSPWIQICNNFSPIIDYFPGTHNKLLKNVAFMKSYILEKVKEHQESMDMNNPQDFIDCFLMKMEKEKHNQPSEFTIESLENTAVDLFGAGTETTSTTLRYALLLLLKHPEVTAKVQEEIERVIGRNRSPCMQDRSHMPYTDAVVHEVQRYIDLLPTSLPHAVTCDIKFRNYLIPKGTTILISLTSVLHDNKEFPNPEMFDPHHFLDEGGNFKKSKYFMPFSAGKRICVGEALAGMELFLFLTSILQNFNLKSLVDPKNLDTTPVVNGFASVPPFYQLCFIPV
Sequence of Cytochrome P450 2D6 (P10635 whole entry): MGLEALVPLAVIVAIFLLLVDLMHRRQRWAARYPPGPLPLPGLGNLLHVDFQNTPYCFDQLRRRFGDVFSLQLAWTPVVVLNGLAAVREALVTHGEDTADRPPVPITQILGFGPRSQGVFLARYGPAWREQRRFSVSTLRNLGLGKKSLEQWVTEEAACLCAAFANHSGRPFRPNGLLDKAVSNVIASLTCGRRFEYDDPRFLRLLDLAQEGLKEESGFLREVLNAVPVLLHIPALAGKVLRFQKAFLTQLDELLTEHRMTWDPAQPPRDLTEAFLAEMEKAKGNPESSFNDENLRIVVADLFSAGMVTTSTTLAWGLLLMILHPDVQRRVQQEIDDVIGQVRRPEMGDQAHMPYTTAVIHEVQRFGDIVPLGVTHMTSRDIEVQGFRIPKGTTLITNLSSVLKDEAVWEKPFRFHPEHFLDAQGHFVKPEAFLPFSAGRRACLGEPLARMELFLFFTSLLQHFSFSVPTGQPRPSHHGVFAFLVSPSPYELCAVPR

SMILES: CSC[C@H]1[C@@H]2Cc3c(C(=O)O)n[nH]c3[C@H]12 (racemic)
Activity [1]: inactive

SMILES: CC(C)C[C@H]1[C@@H]2Cc3c(C(=O)O)n[nH]c3[C@@H]21 (racemic)
Activity [1]: inactive

SMILES: C1Cc2[nH]nc(-c3nn[nH]n3)c2C1
Activity [1]: inactive

SMILES: C=C[C@@H]1[C@@H]2Cc3c(C(=O)O)n[nH]c3[C@H]12 (racemic)
Activity [1]: inactive

SMILES: CC(C)CC[C@H]1[C@@H]2Cc3c(C(=O)O)n[nH]c3[C@H]12 (racemic)
Activity [1]: inactive

SMILES: CCCCC[C@@H]1[C@@H]2Cc3c(C(=O)O)n[nH]c3[C@H]12 (racemic)
Activity [1]: inactive

SMILES: C=C[C@H]1[C@@H]2Cc3c(C(=O)O)n[nH]c3[C@H]12 (racemic)
Activity [1]: inactive

SMILES: COC[C@H]1[C@@H]2Cc3c(C(=O)O)n[nH]c3[C@H]12 (racemic)
Activity [1]: inactive

SMILES: C[C@@H]1[C@@H]2Cc3c(C(=O)O)n[nH]c3[C@H]12 [listing 1 of 2 here]
Activity [2]: Not Active
Activity [3]: Not Active
Activity [4]: Not Active
Activity [5]: Not Active
Activity [6]: 90%
Activity [7]: 90%
Activity [8]: 30%
clearance [9]: 35 mL/min/kg
Vd [10]: 0.61 L/kg
half-life [11]: 0.3 h
Cmax/dose [12]: 1.5 µM·kg/mg
AUC/dose [13]: 1.4 µM·kg·h/mg
bioavailability [14]: 51%
clearance [15]: 17 mL/min/kg
Vd [16]: 0.53 L/kg
half-life [17]: 2.4 h
Cmax/dose [18]: 5 µM·kg/mg
AUC/dose [19]: 5.1 µM·kg·h/mg
bioavailability [20]: 90%
clearance [21]: 2.4 mL/min/kg
Vd [22]: 0.22 L/kg
half-life [23]: 2.1 h
Cmax/dose [24]: 26 µM·kg/mg
AUC/dose [25]: 44.4 µM·kg·h/mg
bioavailability [26]: 100%

SMILES: CCCC[C@H]1[C@@H]2Cc3c(C(=O)O)n[nH]c3[C@H]12 (racemic)
Activity [1]: inactive

SMILES: O=C(O)c1cccnc1 [NIACIN]
Activity [1]: inactive
Activity [8]: 60%

SMILES: CCC[C@H]1[C@@H]2Cc3c(C(=O)O)n[nH]c3[C@H]12 (racemic)
Activity [1]: inactive

SMILES: C=CC[C@@H]1[C@@H]2Cc3c(C(=O)O)n[nH]c3[C@H]12 (racemic)
Activity [1]: inactive

SMILES: CCCC[C@@H]1[C@@H]2Cc3c(C(=O)O)n[nH]c3[C@H]12 (racemic)
Activity [1]: inactive

SMILES: O=C(O)c1n[nH]c2c1C[C@H]1[C@@H](CC3CC3)[C@@H]21 (racemic; form 1)
Activity [1]: inactive

SMILES: C[C@H]1[C@@H]2Cc3c(C(=O)O)n[nH]c3[C@H]12 (racemic)
Activity [1]: inactive

SMILES: CC(C)[C@@H]1[C@@H]2Cc3c(C(=O)O)n[nH]c3[C@@H]21 (racemic)
Activity [1]: inactive

SMILES: CC[C@H]1[C@@H]2Cc3c(C(=O)O)n[nH]c3[C@H]12 (racemic)
Activity [1]: inactive

SMILES: COC[C@@H]1[C@@H]2Cc3c(C(=O)O)n[nH]c3[C@H]12 (racemic)
Activity [1]: inactive

SMILES: C[C@H]1[C@H]2Cc3c(C(=O)O)n[nH]c3[C@@H]12
Activity [1]: inactive

SMILES: O=C(O)c1n[nH]c2c1CC1CC21 (racemic)
Activity [1]: inactive

SMILES: CC[C@@H]1[C@@H]2Cc3c(C(=O)O)n[nH]c3[C@H]12 (racemic; form 1)
Activity [1]: inactive

SMILES: CC1(C)C2Cc3c(C(=O)O)n[nH]c3C21 (racemic)
Activity [1]: inactive

SMILES: C[C@@H]1[C@@H]2Cc3c(C(=O)O)n[nH]c3[C@H]12 [listing 2 of 2 here]
Activity [1]: inactive
Activity [27]: inactive

SMILES: C[C@H]1[C@@H]2Cc3c(C(=O)O)n[nH]c3[C@H]12
Activity [1]: inactive

SMILES: CCCCC[C@H]1[C@@H]2Cc3c(C(=O)O)n[nH]c3[C@H]12 (racemic)
Activity [1]: inactive

The remaining lines, values ahead:

Activity [1]: inactive
SMILES: CCOC[C@@H]1[C@@H]2Cc3c(C(=O)O)n[nH]c3[C@H]12 (racemic)

Activity [1]: inactive
SMILES: O=C(O)c1n[nH]c2c1C[C@@H]1[C@H]2[C@@H]1C1CC1 (racemic)

Activity [1]: inactive
SMILES: CCC[C@@H]1[C@@H]2Cc3c(C(=O)O)n[nH]c3[C@H]12 (racemic)

Activity [1]: inactive
SMILES: C[C@@H]1[C@H]2Cc3c(C(=O)O)n[nH]c3[C@@H]12

Activity [1]: inactive
SMILES: CC(C)C[C@@H]1[C@@H]2Cc3c(C(=O)O)n[nH]c3[C@H]12 (racemic)

Activity [1]: inactive
SMILES: O=C(O)c1n[nH]c2c1C[C@H]1[C@@H](CC3CC3)[C@@H]21 (racemic; form 2)

Activity [1]: inactive
SMILES: C=CC[C@H]1[C@@H]2Cc3c(C(=O)O)n[nH]c3[C@H]12 (racemic)

Activity [1]: inactive
SMILES: O=C(O)c1n[nH]c2c1C[C@H]1[C@H](c3ccccc3)[C@@H]21 (racemic)

Activity [1]: inactive
SMILES: CSC[C@@H]1[C@@H]2Cc3c(C(=O)O)n[nH]c3[C@H]12 (racemic)

Activity [1]: inactive
SMILES: O=C(O)c1n[nH]c2c1C[C@H]1[C@H](Cc3ccccc3)[C@@H]21 (racemic)

Activity [1]: inactive
SMILES: CC[C@@H]1[C@@H]2Cc3c(C(=O)O)n[nH]c3[C@H]12 (racemic; form 2)

Activity [1]: inactive
SMILES: CC(C)CC[C@@H]1[C@@H]2Cc3c(C(=O)O)n[nH]c3[C@H]12 (racemic)

Activity [1]: inactive
SMILES: O=C(O)c1n[nH]c2c1C[C@H]1[C@@H](COc3ccccc3)[C@@H]21 (racemic)

Activity [1]: inactive
SMILES: C[C@@H]1[C@@H]2Cc3c(C(=O)O)n[nH]c3[C@H]12 (racemic)

Activity [1]: inactive
SMILES: CCOC[C@H]1[C@@H]2Cc3c(C(=O)O)n[nH]c3[C@H]12 (racemic)
